pCIP destab: lowers stability of the mouse p/CIP coactivator protein; Q05BA5; F442A p/CIP-EGFP cells, EGFP fluorescence, 16 h; decrease of EGFP signal, % at 10 µM; actives 0.01% (n = 290,000);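 active means EGFP signal decrease of at least 30% at 10 µM or well 3 SD below plate mean, unless failing retest; inactive means the rest, including hits failing retest or dose response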
Target sequence (Q05BA5 1-1403): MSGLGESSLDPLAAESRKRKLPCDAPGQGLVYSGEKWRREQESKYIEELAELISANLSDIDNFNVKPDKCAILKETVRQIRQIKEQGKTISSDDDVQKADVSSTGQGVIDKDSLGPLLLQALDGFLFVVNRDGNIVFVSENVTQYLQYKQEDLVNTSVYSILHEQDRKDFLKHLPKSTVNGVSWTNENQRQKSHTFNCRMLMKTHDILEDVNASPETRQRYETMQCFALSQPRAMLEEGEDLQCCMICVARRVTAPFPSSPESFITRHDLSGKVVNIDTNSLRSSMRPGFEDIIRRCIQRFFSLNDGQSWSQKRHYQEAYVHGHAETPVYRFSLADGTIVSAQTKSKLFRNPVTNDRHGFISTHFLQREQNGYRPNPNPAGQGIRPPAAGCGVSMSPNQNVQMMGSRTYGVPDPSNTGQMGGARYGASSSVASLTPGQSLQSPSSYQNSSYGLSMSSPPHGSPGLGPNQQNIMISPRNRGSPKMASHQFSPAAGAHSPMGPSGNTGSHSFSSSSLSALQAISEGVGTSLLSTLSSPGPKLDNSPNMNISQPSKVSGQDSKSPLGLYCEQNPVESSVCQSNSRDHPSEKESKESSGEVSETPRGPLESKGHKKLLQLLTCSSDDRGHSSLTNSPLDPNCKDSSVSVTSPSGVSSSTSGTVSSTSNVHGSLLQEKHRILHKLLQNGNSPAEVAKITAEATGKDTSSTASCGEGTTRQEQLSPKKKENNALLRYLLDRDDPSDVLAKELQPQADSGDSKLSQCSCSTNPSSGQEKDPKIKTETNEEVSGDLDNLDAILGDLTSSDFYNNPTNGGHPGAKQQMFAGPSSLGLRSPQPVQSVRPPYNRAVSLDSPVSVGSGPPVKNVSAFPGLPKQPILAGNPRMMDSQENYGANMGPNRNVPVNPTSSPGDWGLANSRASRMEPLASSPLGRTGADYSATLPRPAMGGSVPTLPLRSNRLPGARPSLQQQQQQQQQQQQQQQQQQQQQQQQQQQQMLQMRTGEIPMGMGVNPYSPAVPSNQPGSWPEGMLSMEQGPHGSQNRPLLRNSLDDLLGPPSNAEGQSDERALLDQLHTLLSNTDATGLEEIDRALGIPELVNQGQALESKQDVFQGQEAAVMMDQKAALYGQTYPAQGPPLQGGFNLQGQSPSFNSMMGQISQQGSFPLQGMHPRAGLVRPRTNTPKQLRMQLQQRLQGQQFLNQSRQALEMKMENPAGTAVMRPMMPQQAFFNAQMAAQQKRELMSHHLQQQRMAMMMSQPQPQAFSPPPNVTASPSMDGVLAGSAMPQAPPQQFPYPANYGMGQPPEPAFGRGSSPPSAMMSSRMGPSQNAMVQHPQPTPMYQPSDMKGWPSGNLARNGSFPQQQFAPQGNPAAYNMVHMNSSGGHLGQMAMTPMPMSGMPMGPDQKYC
XBP1 UPR activ: activators of adaptive arm of unfolded protein response (XBP1) | AID 463104 | activation, % at 20 µM | CHO-XBP1 luciferase reporter, IRE1-XBP1 UPR activation, luminescence; percent of tunicamycin response, DMSO as zero | actives 0.33% (n = 330,000);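 active means versus positive control, 20 µM dose yields 30% or more activation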
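Material: CHO-XBP1 cells stably carrying IRE1-XBP1-driven luciferase reporter / Amount: 1000 cells per well / Compound: 20 µM, 1% DMSO / Times: 6 h treatment, 37 °C / Detection: luciferase luminescence / Measure: % activation of reporter signal versus tunicamycin and DMSO controls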
CHOP inhibitor: inhibitors of CHOP induction in ER stress response; CHO-K1 CHOP-promoter luciferase, tunicamycin-induced, 15-18 h; actives 3.8% (n = 220,000); inhibition, % at 10 µM;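 active means compounds that reduced the stress-induced luciferase reporter signal by more than about 70% of percent inhibition, limit read from the data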
UPR CHOP act: activators of apoptotic arm of unfolded protein response (CHOP) | CHO-CHOP luciferase reporter, UPR activation, luminescence; percent of tunicamycin response over DMSO baseline | activation, % at 10 µM | actives 0.34% (n = 330,000) | AID 449763;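 active means at 10 µM dose, activation of 40% or more, normalized to positive control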
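System: CHO-CHOP luciferase reporter cell line; amount: 500 cells/well; buffer or medium: F12 medium containing 10% fetal bovine serum; incubation: 6 h compound exposure at 37 °C after overnight seeding; measured by: luciferase luminescence after 10 min with Steady-Glo reagent; evaluation: % reporter activation, DMSO baseline versus tunicamycin full activation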
B2AR ag: agonists of human beta-2 adrenergic receptor inducing internalization | response, % (no concentration beside the values) | Am2.2-beta2AR cells, FAP receptor internalization, flow cytometry | P07550 | actives 0.43% (n = 340,000);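 active means response above a set limit, near 3 SD of response in nonfluorescent compounds, cut at about 42% in these data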
Dynein cargo inh: blocks dynein driven cargo transport along microtubules; AID 1381; z-score, hits read low; actives 0.47% (n = 220,000); 3617.4 mouse cells, GR-EGFP nuclear translocation imaging; test concentration mostly 20 µM; stimulated with dexamethasone, 1 µM; hits give low values;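 active means plate z-score of nuclear minus cytoplasmic receptor signal below a set negative limit, without overly bright fluorescence or cell loss, cut at about -3.5 in these data, passing the limit was not always enough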;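 further: z-score of nuclear minus cytoplasmic ring GR-EGFP intensity difference per well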
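Buffer or medium: tet-free, stripped-serum medium; Also added: dexamethasone, 1.0 µM final; Technique: high-content fluorescence imaging after fixation; Times: 48 h induction, 1 h compound, 30 min dex at 37 °C; Read-out: per-cell GR-EGFP intensity, nucleus versus surrounding cytoplasmic ring, well-averaged.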
UPR CHOP confirm: confirmation of apoptotic unfolded protein response (CHOP) activators. shares compounds with UPR CHOP act. CHO-CHOP cells, CHOP-luciferase reporter luminescence; percent of tunicamycin response, DMSO as zero. activation, % at 10 µM. actives 64% (n = 1,000). AID 463112; in the data active means activation above about 33%
Large screens that a line does not name were inactive (follow-up assays come after a bar, where shown). This is one part of a sample in which hits are shown more often than they occur.

CS(=O)(=O)c1nc(-c2ccccc2)cc(-c2ccccc2)c1C#N	UPR CHOP act 68 | UPR CHOP confirm 47
CC(O)C(NS(=O)(=O)c1ccc(Cl)cc1)C(=O)OCC(=O)c1ccc2c(c1)NC(=O)CO2 (stereo unspecified)	none (no result: pCIP destab, XBP1 UPR activ, CHOP inhibitor, UPR CHOP act, Dynein cargo inh)
COc1ccccc1-c1cc(C(=O)Nc2cc(C)on2)no1	none
CC(C)(C)C(=O)N1CCN(c2ccc(NC(=O)c3ccc([N+](=O)[O-])o3)cc2)CC1	UPR CHOP act 59 (no result: CHOP inhibitor, Dynein cargo inh) | UPR CHOP confirm 87
CCOC(=O)c1c(NC(C)=O)sc2c(O)cccc12	none
CC1=CC(=O)C=C(C)C1=NOC(=O)c1cccc([N+](=O)[O-])c1	UPR CHOP act 46 | UPR CHOP confirm inactive
Cc1[nH]c2ccccc2c1CN1CCN(c2ccccn2)CC1	UPR CHOP act 50 | UPR CHOP confirm inactive
S=C1SCN(CC2CC2)CN1CC1CC1	UPR CHOP act 82 | UPR CHOP confirm 86
CN(C)S(=O)(=O)N1CCC(Oc2cccc(C(=O)NCCC3=CCCCC3)c2)CC1	none (no result: CHOP inhibitor, Dynein cargo inh)
CCOC(=O)C1=C(O)/C(=C\c2ccc(CNS(=O)(=O)c3ccc(Br)cc3)o2)N=C1C	none
CCOC(=O)c1c(CSC(=N)N)n(C)c2cc(Br)c(OC(C)=O)cc12	none
C=CCn1c(O)c(N=NC(=S)Nc2ccccc2C)c2cc(S(=O)(=O)N3CCOCC3)ccc21	UPR CHOP act 45 | UPR CHOP confirm inactive
COC(=O)/C=C1\C(=O)N(c2nc3ccccc3s2)C(=S)N1c1ccc(F)cc1	none
O=C1C(CSCc2ccccc2)NC(=S)N1c1ccccc1 (stereo unspecified)	UPR CHOP act 52 | UPR CHOP confirm 34
Cc1c(/C=N/Nc2nc3ccccc3[nH]2)c2ccccc2n1C	UPR CHOP act 320 | UPR CHOP confirm inactive
COc1ccccc1-c1nnc(Nc2nc3c(OC)cccc3s2)o1	UPR CHOP act 71 (no result: CHOP inhibitor) | UPR CHOP confirm 110
OC[C@H]1O[C@@H](n2cnc3c(NC4CCCC4)ncnc32)C(O)[C@H]1O (stereo partly specified)	none (no result: pCIP destab, XBP1 UPR activ, UPR CHOP act, B2AR ag, Dynein cargo inh)
CN1C(=O)CCC(CCC(=O)O)(c2ccccc2O)C1=O (stereo unspecified)	none (no result: CHOP inhibitor, Dynein cargo inh)
Oc1ccc(Nc2nc(-c3ccc4ccccc4c3)cs2)cc1	UPR CHOP act 63 (no result: CHOP inhibitor) | UPR CHOP confirm inactive
Cc1ccc(NC(=O)CSCc2cc(=O)n3cc(C)sc3n2)cc1	none (no result: CHOP inhibitor, Dynein cargo inh)
O=C(CCC(=O)OCC(=O)c1cccc([N+](=O)[O-])c1)Nc1ccccc1Cl	none
O=C(CN(Cc1ccc(Cl)cc1)S(=O)(=O)c1ccccc1)NCC1CCCO1 (stereo unspecified)	none (no result: CHOP inhibitor, Dynein cargo inh)
O=C(Cn1ncc(Cl)c(Cl)c1=O)c1ccc2c(c1)OCCO2	UPR CHOP act 45 (no result: pCIP destab, CHOP inhibitor, Dynein cargo inh) | UPR CHOP confirm 48
O=C(N/C(=C/c1cccnc1)C(=O)N1CCCCCC1)c1cccc(Br)c1	none (no result: CHOP inhibitor, Dynein cargo inh)
CCn1c2ccccc2c2cc(NC(=O)CSc3nnc(-c4ccc(OC)c(OC)c4)n3N)ccc21	none
N#C/C(=C/c1ccc(O)c(O)c1)C(=O)NCc1ccc(Cl)cc1	UPR CHOP act 103 (no result: CHOP inhibitor, Dynein cargo inh) | UPR CHOP confirm inactive
O=C(COC(=O)C1CCN(S(=O)(=O)c2ccccc2)CC1)NCCc1ccccc1	none (no result: pCIP destab, CHOP inhibitor, Dynein cargo inh)
O=c1[nH]c(/C=C/c2ccc(Br)cc2)nc2ccccc12	none (no result: CHOP inhibitor, Dynein cargo inh)
COc1ccc(CN2CCC(=O)N([C@H](CO)c3ccccc3)CC2)cc1	none (no result: CHOP inhibitor, Dynein cargo inh)
CN(C(=O)CSc1cc(C(=O)c2nccn2C)c2ccccc2n1)c1ccccc1	UPR CHOP act 95 | UPR CHOP confirm 94
COc1ccc(N2CCN(CCCNC(=O)CN3CCN(Cc4ccccc4C)C3=O)CC2)cc1	none
Cc1cccc(C)c1NC(=O)CN(c1ccccn1)S(=O)(=O)c1ccc(F)cc1	none
O=S(=O)(CCSc1nc2ccccc2s1)c1nc2ccccc2s1	UPR CHOP act 108 | UPR CHOP confirm 154
CCOC(=O)c1c(CSC(=N)N)n(-c2ccc(C)cc2)c2cc(Br)c(OC(C)=O)cc12	UPR CHOP act 56, B2AR ag 45 | UPR CHOP confirm 73
CCOC(=O)c1sc(N(Cc2ccccc2)C(=O)CCl)nc1C	UPR CHOP act 49 (no result: CHOP inhibitor, Dynein cargo inh) | UPR CHOP confirm 219
CCn1cc([N+](=O)[O-])c(C(=O)N2N=C(c3ccc(O)c(OC)c3)CC2c2ccccc2O)n1 (stereo unspecified)	none
Cc1nc(NC(=O)c2ccc(Cl)cc2)nc2cc3c(cc12)OCO3	none

Source: PubChem (several laboratories)
